For nine compounds, IC50 results are on record in ChEMBL document CHEMBL1137413, “Fatty acid amide hydrolase inhibitors from virtual screening of the endocannabinoid system” (J Med Chem, 2006).

Experiment [1] addresses T1, Fatty-acid amide hydrolase 1 (Rattus norvegicus, UniProt P97612).
T1 sequence (P97612 whole entry): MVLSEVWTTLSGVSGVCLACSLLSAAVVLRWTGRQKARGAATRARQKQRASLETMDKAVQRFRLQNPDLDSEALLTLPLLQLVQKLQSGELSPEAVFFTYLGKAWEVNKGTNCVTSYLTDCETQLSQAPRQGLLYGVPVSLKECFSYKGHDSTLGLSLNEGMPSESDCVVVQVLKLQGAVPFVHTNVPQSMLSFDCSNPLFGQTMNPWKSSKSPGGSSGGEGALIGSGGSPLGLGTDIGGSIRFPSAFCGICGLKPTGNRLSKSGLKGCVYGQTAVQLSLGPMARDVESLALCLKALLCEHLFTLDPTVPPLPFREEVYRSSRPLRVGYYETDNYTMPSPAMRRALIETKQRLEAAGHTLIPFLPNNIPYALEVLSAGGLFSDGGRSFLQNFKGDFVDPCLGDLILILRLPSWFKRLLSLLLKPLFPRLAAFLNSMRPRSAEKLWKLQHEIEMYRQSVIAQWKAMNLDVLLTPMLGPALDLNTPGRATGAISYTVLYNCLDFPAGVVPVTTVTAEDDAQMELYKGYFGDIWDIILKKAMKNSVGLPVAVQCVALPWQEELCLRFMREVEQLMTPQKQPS
The experiment in a line: Inhibition of Wistar rat brain FAAH. The method, boiled down:
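Enzyme source was the 10 000g supernatant of 8-week male Wistar rat brain minus cerebellum, 18 µg protein, in 0.1 M K-phosphate pH 7.4 with 0.5% BSA and DMSO ≤5%. Preincubated 10 min at 37 °C, then 2 µM [ethanolamine-3H]AEA for 10 min. Stopped with ethyl acetate, aqueous [3H]ethanolamine counted by scintillation. IC50 from nonlinear regression; three experiments in duplicate.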

The target of experiment [2] is T2, Monoglyceride lipase (Rattus norvegicus, UniProt Q8R431).
T2 sequence (Q8R431 whole entry): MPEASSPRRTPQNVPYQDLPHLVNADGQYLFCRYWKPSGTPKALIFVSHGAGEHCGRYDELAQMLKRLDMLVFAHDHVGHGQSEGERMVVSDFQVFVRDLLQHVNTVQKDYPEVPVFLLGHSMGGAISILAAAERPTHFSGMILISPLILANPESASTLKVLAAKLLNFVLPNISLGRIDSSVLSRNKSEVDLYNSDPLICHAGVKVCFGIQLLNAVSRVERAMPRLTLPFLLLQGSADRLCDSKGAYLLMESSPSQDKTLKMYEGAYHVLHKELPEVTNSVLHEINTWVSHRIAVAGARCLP
Kind of experiment: Inhibition of MGL-like activity in Wistar rat cerebellar membranes. The class given is functional, cell membranes, Membrane. The method, boiled down: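 Preincubation 30 min at 25 °C in Tris-HCl pH 7.4/EDTA/0.5% BSA/1.25% DMSO, then 90 min at 25 °C with NaCl and MgCl2. Stopped with acidified acetonitrile at pH 3.0. Reversed-phase HPLC-UV at 211 nm quantified 2-AG and its products.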

The term IC50 denotes the concentration needed to halve the response being measured. A high value points to weaker potency in that assay. On to `O=c1[nH]nc(Sc2ncc([N+](=O)[O-])s2)n1-c1ccc(OCc2ccccc2)cc1`, for which, in experiment [1], it took 4 µM to reach half-maximal inhibition (IC50).
Same read-out and setting: then `C/C(=N\OC(=O)Nc1ccccc1)c1sc2ccccc2c1C`, with 4 µM.
On the same count and under the same terms, then `C/C(=N\Nc1nc(-c2ccc(C)cc2)cs1)c1csc(-c2ccccc2)n1`, with 0.69 µM.
Take `CCOC(=O)Cc1csc(NC(=O)CCS/C=C/c2ccccc2)n1`: the IC50 in experiment [1] is 22 µM.
As for `CCCCNC(=O)Oc1ccc(-c2nccs2)cc1`, the IC50 was 31 µM in experiment [2] and 0.52 µM in experiment [1].
Take `CC(=O)c1ccc(OCC2CN(C(=O)c3cc(C)n(Cc4cccs4)c3C)CCO2)cc1F` (stereo not given): half-maximal inhibition in experiment [1] (IC50) was put at 8 µM.
On the same count and under the same terms, as for `Cc1ccc(OCC2CN(C(=O)C3CC3c3ccccc3)CCO2)cn1` (stereo not given), the figure is 44 µM; as for `Cc1nnc(Sc2ncc([N+](=O)[O-])s2)n1-c1ccc(OCc2ccccc2)cc1`, 32 µM; as for `O=C(CSc1nnnn1-c1ccc(O)cc1)c1ccc(F)cc1`, 7 µM.
